Bioassay records (PubChem BioAssay)
SR-BI DiI inh – inhibitors of mouse SR-BI mediated HDL lipid uptake; actives 0.96% (n = 320,000); inhibition, % at 12.5 µM; Q61009; ldlA[mSR-BI] CHO cells, DiI-HDL uptake fluorescence, 3 h;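 active = mean replicate inhibition of at least 70% and a set share of replicates each scoring 70 or more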;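 note: 0% = median of neutral control wells and 100% = median of positive control wells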
Target sequence (Q61009 whole entry, looked up): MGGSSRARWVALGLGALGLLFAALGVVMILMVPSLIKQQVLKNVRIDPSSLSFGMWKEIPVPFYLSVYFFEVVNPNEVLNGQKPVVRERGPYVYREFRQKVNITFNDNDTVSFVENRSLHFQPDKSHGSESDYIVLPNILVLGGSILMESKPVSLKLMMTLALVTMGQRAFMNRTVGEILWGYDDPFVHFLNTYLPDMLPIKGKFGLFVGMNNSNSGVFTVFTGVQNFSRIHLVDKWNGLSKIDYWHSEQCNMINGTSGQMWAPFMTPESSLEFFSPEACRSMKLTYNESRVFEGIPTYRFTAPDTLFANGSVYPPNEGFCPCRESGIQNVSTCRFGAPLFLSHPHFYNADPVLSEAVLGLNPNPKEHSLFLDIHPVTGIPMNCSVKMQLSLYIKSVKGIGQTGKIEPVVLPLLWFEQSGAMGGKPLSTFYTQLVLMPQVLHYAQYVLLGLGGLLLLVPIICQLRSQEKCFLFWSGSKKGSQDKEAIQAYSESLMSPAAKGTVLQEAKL
S100A4 inh HTS – blocks human S100A4 binding to myosin IIA peptide; AID 652163; P26447; inhibition, % at 10.7 µM; S100A4/TAMRA-MyoIIA peptide fluorescence polarization; actives 0.14% (n = 360,000);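 active = mean inhibition of at least 70% across replicates, with every replicate also reaching that level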
Target sequence (P26447 whole entry, looked up): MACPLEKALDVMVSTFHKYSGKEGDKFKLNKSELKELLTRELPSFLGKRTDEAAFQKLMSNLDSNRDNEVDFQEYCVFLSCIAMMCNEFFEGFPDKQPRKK
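System – human S100A4 monomer protein, biochemical binding assay · Buffer or medium – Calcium-containing HEPES buffer, pH 7.2 · Timing – 5 min between mix addition and reading · Also added – TAMRA-labelled myosin IIA heavy-chain peptide probe, 5 nM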
SR-BI DiI-HDL act – enhances SR-BI lipid uptake from DiI-HDL. CHO ldlA[mSR-BI] cells, DiI-HDL uptake fluorescence, 3 h; 100 = double the neutral-control signal. AID 504775. actives 0.096% (n = 320,000). activation, % at 12.5 µM;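 active = mean replicate activation of at least 60% and every replicate at or above 60%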;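 note: 0% = median plate neutral-control signal and 100% = twice that signal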
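material = CHO ldlA[mSR-BI] cells | medium = Ham's F12 with 0.5% BSA, HEPES 25 mM, pH 7.4 | reagent = fluorescent DiI-HDL, 10 µg/mL final | compound dosing = single-point compound dose | incubation = 3 h, 37 °C | measured by = bottom-read fluorescence, 550/595 nm | measure = HDL uptake via cellular fluorescence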
RAD54 inh – RAD54 (human) branch migration inhibition | Q92698 | RAD54 Holliday junction branch migration, FAM/BHQ fluorescence | inhibition, % at 10.4 µM | actives 0.14% (n = 360,000) | AID 602329;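 active = mean normalized replicate activity at least 40 and at least half of replicates scoring 40 or more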;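 note: 0% = median of neutral control wells and 100% = median of positive control wells; inhibitors cause a drop in the FAM fluorescence signal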
dFosB activator – activators of mouse delta FosB homodimer. P13346. purified delta FosB, TAMRA-CDK5 oligo fluorescence polarization; percent of positive-control signal above neutral wells. activation, % at 25 µM. actives 0.99% (n = 340,000);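 active = mean activation above about 17%, with every replicate also reaching it, limit read from the data, passing the limit was not always enough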
PvdQ inh – blocks Pseudomonas aeruginosa PvdQ acylase activity; purified PvdQ acylase, fluorescence plate reader; inhibition, % at 10 µM; actives 0.063% (n = 340,000); AID 488965; in the data active = inhibition above about 30%, passing the limit was not always enough;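 note: 0% = vehicle neutral wells and 100% = reference inhibitor wells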
An asterisk follows results filed as active. Sampled rows, rich in hits. Any-hit rate of the full collection: about 1.6%.

`CC(C)NC(=O)C1CCCN(c2nnc(-n3cccc3)s2)C1` (centres undefined) gave SR-BI DiI inh 1.0, S100A4 inh HTS -1.3, SR-BI DiI-HDL act -1.0, RAD54 inh 6.3, dFosB activator -4.3 and PvdQ inh 13.9.
COC(=O)c1cc(-c2ccccc2)on1 was read as SR-BI DiI inh -17.1, SR-BI DiI-HDL act 17.2, RAD54 inh 5.7, dFosB activator 5.6 and PvdQ inh -1.9.
Screening Cc1ccc(-c2nc(N/N=C/c3cccnc3)c3ccccc3n2)cc1 returned SR-BI DiI inh 45.2, SR-BI DiI-HDL act -45.2, RAD54 inh 2.0, dFosB activator -48.3 and PvdQ inh -8.8.
Screening O=C(C[C@H]1CC[C@@H](NC(=O)c2ccncc2)[C@@H](CO)O1)Nc1ccc(-c2ccccc2)cc1 returned S100A4 inh HTS -12.7.
For COc1cccc(S(=O)(=O)N2CC[C@@H]3[C@H]2c2cc(Br)ccc2N[C@@H]3CO)c1 the results were RAD54 inh -8.1.
`CC(=O)c1cccc(NC(=S)NCc2ccccc2)c1` gave SR-BI DiI inh 3.9, S100A4 inh HTS 1.6, SR-BI DiI-HDL act -3.9, RAD54 inh 8.1, dFosB activator -3.3 and PvdQ inh -17.1.
`COc1ccc(S(=O)(=O)N(C)C[C@H]2Oc3ccc(NC(=O)C4CC4)cc3C(=O)N([C@@H](C)CO)C[C@H]2C)cc1` gave S100A4 inh HTS -4.9 and RAD54 inh -6.3.
Screening COc1cc(Br)cc(/C=C/c2ccc3cccc(O)c3n2)c1O returned SR-BI DiI inh 91.3*, S100A4 inh HTS 2.5, SR-BI DiI-HDL act -91.3, RAD54 inh -8.5, dFosB activator -3.7 and PvdQ inh -11.7.
Screening O=C(COC(=O)/C=C/c1ccc([N+](=O)[O-])cc1)Nc1ccc2[nH]c(=O)[nH]c2c1 returned SR-BI DiI inh -9.8, S100A4 inh HTS -4.0, SR-BI DiI-HDL act 9.8, RAD54 inh 5.2, dFosB activator 31.2* and PvdQ inh 18.4.
CCOC(=O)c1c(NC(=S)Nc2cccc(C)c2)sc2c1CC(C)(C)SC2 was read as SR-BI DiI inh 86.9*, S100A4 inh HTS -6.7, SR-BI DiI-HDL act -86.9, dFosB activator -5.2 and PvdQ inh -12.1.
For [N-]=[N+]=NCCNC(=O)Nc1ccccc1 the results were S100A4 inh HTS -6.2.
For O=C(Nc1ccc(N2CCCC2)c(Cl)c1)c1cccc(-c2cc3ccccc3oc2=O)c1 the results were SR-BI DiI inh 86.6*, S100A4 inh HTS -2.0, SR-BI DiI-HDL act -86.6, dFosB activator 9.6 and PvdQ inh -11.4.
Screening CO[C@@H]1CN(C)C(=O)c2cc(NS(=O)(=O)c3ccc(-c4ccccc4)cc3)ccc2OC[C@H](C)NC[C@H]1C returned S100A4 inh HTS 11.7 and RAD54 inh -1.5.
COc1cccc(-c2ccc([C@@H]3[C@H](CO)N4CCCCN(C(=O)NC(C)C)C[C@@H]34)cc2)c1 was read as RAD54 inh -4.3.
COc1cc(NC(=O)c2cc(OC)c(OC)c(OC)c2)c2ncccc2c1 was read as SR-BI DiI inh 55.6, S100A4 inh HTS -4.2, SR-BI DiI-HDL act -55.6, RAD54 inh 1.9, dFosB activator -13.8 and PvdQ inh -10.4.
COc1ccc(C(=O)Nc2ccc(N3CCCC3)cc2)cc1 was read as SR-BI DiI inh 52.7, SR-BI DiI-HDL act -52.7, RAD54 inh -5.6, dFosB activator 28.8* and PvdQ inh -6.6.
For Cc1ccc(-c2nn(-c3ccccc3)cc2/C=N/NC(=O)c2ccncc2)o1 the results were SR-BI DiI inh 35.5, S100A4 inh HTS 2.3, SR-BI DiI-HDL act -35.5, dFosB activator 26.2* and PvdQ inh -4.3.
O=C(NCc1ccco1)c1cc2nc(-c3ccc4c(c3)OCO4)cc(C(F)(F)F)n2n1 was read as SR-BI DiI inh 71.9*, SR-BI DiI-HDL act -71.9, RAD54 inh 1.1, dFosB activator -4.2 and PvdQ inh 4.4.
`CO[C@@H]1CN(C)C(=O)c2cc(NC(=O)Nc3c(C)noc3C)ccc2OC[C@H](C)N(CCC(F)(F)F)C[C@H]1C` gave S100A4 inh HTS -3.0 and RAD54 inh 4.6.
Cc1cc(C)c(C)c(C(=O)CSc2nnc(-c3ccc4[nH]c(C)c(C)c4c3)o2)c1C was read as SR-BI DiI inh 83.7*, SR-BI DiI-HDL act -83.7, dFosB activator -8.5 and PvdQ inh -8.2.
Screening CCC(=O)N1C[C@H](O)COC[C@@H]2O[C@H](CC(=O)N3CCCCC3)CC[C@H]21 returned S100A4 inh HTS -23.5 and RAD54 inh 1.4.
Screening CCOC(=O)c1c(NC(=S)Nc2ccccc2)sc2c1CCCCC2 returned SR-BI DiI inh 67.0, SR-BI DiI-HDL act -67.0, dFosB activator -6.4 and PvdQ inh -10.7.
CCN1C(=O)C(CC(=O)Nc2ccccc2)S/C1=N\c1ccccn1 (centres undefined) was read as SR-BI DiI inh 78.0*, S100A4 inh HTS -2.5, SR-BI DiI-HDL act -78.0, dFosB activator -8.7 and PvdQ inh -4.8.
Screening CC1CCN(Cc2c(C(=O)N/N=C/c3cc(Cl)ccc3O)nnn2-c2nonc2N)CC1 returned SR-BI DiI inh 18.0, S100A4 inh HTS -0.7, SR-BI DiI-HDL act -18.0, RAD54 inh -0.6, dFosB activator 162.1* and PvdQ inh 3.3.
COc1cc(OC)c(OC)cc1/C=N/N(C)c1ccccc1 was read as SR-BI DiI inh 81.5*, SR-BI DiI-HDL act -81.5, RAD54 inh 18.5, dFosB activator 1.9 and PvdQ inh -6.3.
`CN(Cc1ccccc1)CC(O)CC(O)c1ccccc1` (centres undefined) gave S100A4 inh HTS -15.3 and RAD54 inh -4.2.
`Cc1cccc(N2CCN(C(=O)C3CCN(c4ncnc5c4nc4n5CCCCC4)CC3)CC2C)c1` (centres undefined) gave SR-BI DiI inh 71.1*, S100A4 inh HTS -0.2, SR-BI DiI-HDL act -71.1, RAD54 inh -7.7, dFosB activator -32.8 and PvdQ inh -4.9.
Screening COc1ccc(-c2cn(CC[C@H]3CC[C@@H](NC(=O)Nc4ccc(F)cc4)[C@H](CO)O3)nn2)cc1 returned S100A4 inh HTS 2.8.
For COc1cc(/C=C2\SC(=S)N(NC(=O)c3ccncc3)C2=O)ccc1O the results were SR-BI DiI inh 2.4, S100A4 inh HTS -6.5, SR-BI DiI-HDL act -2.4, dFosB activator 33.5* and PvdQ inh -2.5.
Screening O=C1N(c2ccccc2)C[C@@H]2C[C@@H](c3cc4ccccc4o3)N3CCC[C@@]123 returned SR-BI DiI inh -3.2, S100A4 inh HTS -7.2, SR-BI DiI-HDL act 3.2, dFosB activator -1.8 and PvdQ inh 41.9*.
